# Reference: ChEMBL document CHEMBL4390675, “Dopamine D4 Receptor-Selective Compounds Reveal Structure-Activity Relationships that Engender Agonist Efficacy” (J Med Chem, 2019)
# Calls of active or inactive are those of the source. No cut-off for these calls is given here.
# Legend:
# [1] = biological target: T1, D(3) dopamine receptor (Homo sapiens, UniProt P35462); experiment: Displacement of [3H]N-methylspiperone from human D3 receptor expressed in HEK293 cell membranes measured after 60 mins by scintillation counting method
# T1 sequence (P35462 whole entry): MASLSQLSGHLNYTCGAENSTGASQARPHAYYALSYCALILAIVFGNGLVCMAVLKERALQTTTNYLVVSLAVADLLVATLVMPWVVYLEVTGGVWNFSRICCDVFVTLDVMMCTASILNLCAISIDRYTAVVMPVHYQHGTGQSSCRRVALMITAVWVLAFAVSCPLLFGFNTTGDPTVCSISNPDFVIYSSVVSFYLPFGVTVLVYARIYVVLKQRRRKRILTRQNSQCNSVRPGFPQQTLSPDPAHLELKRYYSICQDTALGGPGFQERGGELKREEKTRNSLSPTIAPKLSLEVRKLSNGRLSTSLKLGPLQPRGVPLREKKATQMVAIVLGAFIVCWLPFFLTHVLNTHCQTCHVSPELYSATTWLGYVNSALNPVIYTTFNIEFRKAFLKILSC
# Procedure, shortened: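 HEK293 cells stably expressing human D3R; membranes in EBSS buffer pH 7.4, stored at −80 °C. 20 μg protein/well with 0.4 nM [3H]N-methylspiperone (final), half-log dilutions in 30% DMSO, in triplicate. 60 min at room temperature, then GF/B filtration. Nonspecific binding with 10 μM (+)-butaclamol.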
# [2] = biological target: T2, D(4) dopamine receptor (Homo sapiens, UniProt P21917); experiment: Displacement of [3H]N-methylspiperone from human D4.4 receptor expressed in HEK293 cell membranes measured after 60 mins by scintillation counting method
# T2 sequence (P21917 whole entry): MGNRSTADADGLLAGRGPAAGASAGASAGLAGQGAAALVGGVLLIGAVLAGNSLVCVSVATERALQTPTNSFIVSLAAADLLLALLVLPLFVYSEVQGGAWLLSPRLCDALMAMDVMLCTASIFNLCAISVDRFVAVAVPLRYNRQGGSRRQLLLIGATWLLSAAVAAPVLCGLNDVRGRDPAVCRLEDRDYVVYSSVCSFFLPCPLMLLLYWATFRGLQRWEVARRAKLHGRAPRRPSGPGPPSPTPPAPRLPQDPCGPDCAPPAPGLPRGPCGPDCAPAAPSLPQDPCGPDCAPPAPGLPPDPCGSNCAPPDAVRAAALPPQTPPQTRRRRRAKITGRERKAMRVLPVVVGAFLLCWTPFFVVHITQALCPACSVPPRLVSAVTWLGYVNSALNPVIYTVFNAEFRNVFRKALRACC
# Procedure, shortened: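 Frozen HEK293 membranes stably expressing human D4.4R (30 μg/well) in EBSS-bicarbonate buffer, pH 7.4, were incubated with 0.4 nM [3H]N-methylspiperone and half-log compound dilutions (30% DMSO vehicle) for 60 min at room temperature. Nonspecific binding was defined by 10 μM (+)-butaclamol. Samples were filtered on GF/B filters and counted by scintillation.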
# [3] = biological target: T3, D(2) dopamine receptor (Homo sapiens, UniProt P14416); experiment: Agonist activity at human D2L receptor expressed in CHOK1 cells assessed as inhibition of forskolin-induced cAMP accumulation measured after 30 mins by Eu-cAMP tracer based TR-FRET assay; assay type: cell-based
# T3 sequence (P14416 whole entry, canonical isoform): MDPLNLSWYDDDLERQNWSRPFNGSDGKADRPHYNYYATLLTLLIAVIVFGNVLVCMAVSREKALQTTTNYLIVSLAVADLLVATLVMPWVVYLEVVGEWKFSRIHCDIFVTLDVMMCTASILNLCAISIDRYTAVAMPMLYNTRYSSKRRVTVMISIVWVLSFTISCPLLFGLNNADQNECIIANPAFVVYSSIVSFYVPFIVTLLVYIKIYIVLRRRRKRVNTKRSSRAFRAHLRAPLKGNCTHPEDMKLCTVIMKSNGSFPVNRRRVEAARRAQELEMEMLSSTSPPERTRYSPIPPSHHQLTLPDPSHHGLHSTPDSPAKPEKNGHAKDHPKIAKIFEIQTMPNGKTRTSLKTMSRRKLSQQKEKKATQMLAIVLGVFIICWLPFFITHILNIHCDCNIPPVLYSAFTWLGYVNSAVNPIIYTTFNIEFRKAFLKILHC
# Procedure, shortened: (§1)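 LANCE Ultra TR-FRET cAMP assay in CHO-K1 cells stably expressing human D2R long isoform or D4R. Cells were plated in HBSS/5 mM HEPES/0.2 μM metabisulfite, then immediately given compound plus forskolin (10 μM final) for 30 min at room temperature. Eu-cAMP tracer and ULight-anti-cAMP were added for 2 h in the dark. Values are % of maximal dopamine signal, nonlinear regression of triplicate runs, n = 3–4.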
# [4] = biological target: T3, D(2) dopamine receptor; experiment: Antagonist activity at human D2L receptor expressed in CHOK1 cells assessed as suppression of dopamine-induced inhibition of forskolin-stimulated cAMP accumulation measured after 30 mins by Eu-cAMP tracer based TR-FRET assay relative to dopamine; assay type: cell-based; details: 0.5 h
# [5] = biological target: T2, D(4) dopamine receptor; experiment: Agonist activity at human D4 receptor expressed in CHOK1 cells assessed as inhibition of forskolin-induced cAMP accumulation measured after 30 mins by Eu-cAMP tracer based TR-FRET assay; assay type: functional, cell-based; procedure, shortened: as §1
# [6] = biological target: T2, D(4) dopamine receptor; experiment: Antagonist activity at human D4 receptor expressed in CHOK1 cells assessed as suppression of dopamine-induced inhibition of forskolin-stimulated cAMP accumulation measured after 30 mins by Eu-cAMP tracer based TR-FRET assay; assay type: functional, cell-based
# [7] = biological target: T3, D(2) dopamine receptor; experiment: Agonist activity at human D2L receptor expressed in CHOK1 cells assessed as induction of beta-arrestin recruitment measured after 90 mins by luminescence assay; assay type: cell-based
# Procedure, shortened: (§2)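 PathHunter enzyme-complementation assay in CHO-K1 cells stably expressing human D2R long isoform, D3R or D4R, seeded overnight in Ham's F12/10% FBS. Compounds were diluted in PBS with 0.2 μM sodium metabisulfite and applied at multiple concentrations for 90 min at 37 °C. Detection reagent was added for 45–60 min at room temperature, then luminescence was read. Values are % of maximal dopamine response, from nonlinear regression of triplicate runs, mean ± SEM, n = 3–4.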
# [8] = biological target: T3, D(2) dopamine receptor; experiment: Antagonist activity at human D2L receptor expressed in CHOK1 cells assessed as inhibition of dopamine-induced beta-arrestin recruitment measured after 90 mins by luminescence assay relative to control; assay type: cell-based
# Procedure, shortened: (§3)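 Antagonist-mode PathHunter β-arrestin assay in CHO-K1 cells stably expressing human D2R long isoform or D3R, seeded overnight. Compound dilutions in PBS with 0.2 μM metabisulfite were co-incubated with an EC80 dopamine concentration for 90 min at 37 °C. Detection reagent was added for 45–60 min at room temperature, then luminescence was read. Values are % of dopamine EC80 response, from nonlinear regression of triplicate runs, n = 3–4.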
# [9] = biological target: T3, D(2) dopamine receptor; experiment: Antagonist activity at human D2L receptor expressed in CHOK1 cells assessed as inhibition of dopamine-induced beta-arrestin recruitment measured after 90 mins by luminescence assay; assay type: cell-based; procedure, shortened: as §3
# [10] = biological target: T1, D(3) dopamine receptor; experiment: Agonist activity at human D3 receptor expressed in CHOK1 cells assessed as induction of beta-arrestin recruitment measured after 90 mins by luminescence assay; assay type: cell-based; procedure, shortened: as §2
# [11] = biological target: T1, D(3) dopamine receptor; experiment: Antagonist activity at human D3 receptor expressed in CHOK1 cells assessed as inhibition of dopamine-induced beta-arrestin recruitment measured after 90 mins by luminescence assay; assay type: cell-based; procedure, shortened: as §3
# [12] = biological target: T2, D(4) dopamine receptor; experiment: Agonist activity at human D4 receptor expressed in CHOK1 cells assessed as induction of beta-arrestin recruitment measured after 90 mins by luminescence assay; assay type: cell-based; procedure, shortened: as §2
# [13] = biological target: T2, D(4) dopamine receptor; experiment: Antagonist activity at human D4 receptor expressed in CHOK1 cells assessed as inhibition of dopamine-induced beta-arrestin recruitment measured after 90 mins by luminescence assay; assay type: cell-based
# [14] = biological target: T1, D(3) dopamine receptor; experiment: Displacement of [3H](R)-(+)-7-OH-DPAT from human D3 receptor expressed in HEK293 cell membranes measured after 90 mins by scintillation counting method
# Procedure, shortened: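 Fresh HEK293 hD3R membranes (40 μg/well) in 50 mM Tris, 10 mM MgCl2, 1 mM EDTA, pH 7.4 were incubated with 0.5 nM [3H]-(R)-(+)-7-OH-DPAT and half-log compound dilutions in 30% DMSO for 90 min at room temperature. Nonspecific binding was defined with 10 μM (+)-butaclamol. Samples were filtered on PEI-soaked GF/B filters and counted by scintillation.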
# [15] = biological target: T3, D(2) dopamine receptor; experiment: Agonist activity at human D2L receptor expressed in CHOK1 cells assessed as inhibition of forskolin-induced cAMP accumulation measured after 30 mins by Eu-cAMP tracer based TR-FRET assay relative to dopamine; assay type: cell-based; details: 0.5 h
# [16] = biological target: T3, D(2) dopamine receptor; experiment: Agonist activity at human D2L receptor expressed in CHOK1 cells assessed as induction of beta-arrestin recruitment measured after 90 mins by luminescence assay relative to control; assay type: cell-based
# Procedure, shortened: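 PathHunter enzyme-complementation assay in CHO-K1 cells stably expressing human D2R long isoform, seeded 2625 cells/well and incubated overnight. Compounds diluted in PBS with 0.2 μM sodium metabisulfite, tested at multiple concentrations, 90 min at 37 °C. Detection reagent then 45–60 min at room temperature, luminescence read. Normalized to maximal dopamine response. Nonlinear regression of triplicate runs, n = 3–4.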
# [17] = biological target: T1, D(3) dopamine receptor; experiment: Agonist activity at human D3 receptor expressed in CHOK1 cells assessed as induction of beta-arrestin recruitment measured after 90 mins by luminescence assay relative to control; assay type: cell-based; procedure, shortened: as §2
# [18] = biological target: D(1A) dopamine receptor (Homo sapiens) (UniProt P21728); experiment: Agonist activity at D1 receptor (unknown origin) stably expressed in CHOK1 cells assessed as induction of beta-arrestin recruitment measured after 90 mins by luminescence assay; assay type: cell-based
# Sequence of D(1A) dopamine receptor (Homo sapiens) (P21728 whole entry): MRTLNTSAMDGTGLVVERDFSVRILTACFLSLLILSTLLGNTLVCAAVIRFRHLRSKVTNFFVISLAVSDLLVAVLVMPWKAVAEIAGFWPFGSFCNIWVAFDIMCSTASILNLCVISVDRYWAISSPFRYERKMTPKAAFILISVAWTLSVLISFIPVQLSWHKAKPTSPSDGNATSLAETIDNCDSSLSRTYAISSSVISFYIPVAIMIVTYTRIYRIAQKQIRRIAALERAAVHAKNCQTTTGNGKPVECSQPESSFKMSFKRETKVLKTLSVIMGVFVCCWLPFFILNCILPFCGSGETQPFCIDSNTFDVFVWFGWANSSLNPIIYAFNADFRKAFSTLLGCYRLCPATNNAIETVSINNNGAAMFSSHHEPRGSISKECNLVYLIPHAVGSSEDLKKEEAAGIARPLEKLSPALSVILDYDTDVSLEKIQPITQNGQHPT
# [19] = biological target: D(1B) dopamine receptor (Homo sapiens) (UniProt P21918); experiment: Agonist activity at D5 receptor (unknown origin) stably expressed in CHOK1 cells assessed as induction of beta-arrestin recruitment measured after 90 mins by luminescence assay; assay type: cell-based
# Sequence of D(1B) dopamine receptor (Homo sapiens) (P21918 whole entry): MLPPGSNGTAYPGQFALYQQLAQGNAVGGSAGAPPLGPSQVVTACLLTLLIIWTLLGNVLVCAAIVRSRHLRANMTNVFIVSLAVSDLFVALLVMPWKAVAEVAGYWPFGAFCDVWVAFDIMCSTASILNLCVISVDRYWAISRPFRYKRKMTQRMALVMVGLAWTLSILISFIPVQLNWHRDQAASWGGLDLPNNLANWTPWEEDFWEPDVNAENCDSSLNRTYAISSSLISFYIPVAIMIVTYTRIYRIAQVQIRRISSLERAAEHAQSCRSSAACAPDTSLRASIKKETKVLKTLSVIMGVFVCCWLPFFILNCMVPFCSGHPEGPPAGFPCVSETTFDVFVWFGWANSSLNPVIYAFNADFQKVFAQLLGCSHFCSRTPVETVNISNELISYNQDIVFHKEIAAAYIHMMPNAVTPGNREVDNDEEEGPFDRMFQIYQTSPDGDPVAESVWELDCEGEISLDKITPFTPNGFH
# [20] = biological target: D(1A) dopamine receptor (Homo sapiens) (UniProt P21728); experiment: Antagonist activity at D1 receptor (unknown origin) stably expressed in CHOK1 cells assessed as inhibition of dopamine-induced beta-arrestin recruitment measured after 90 mins by luminescence assay; assay type: cell-based
# [21] = biological target: D(1B) dopamine receptor (Homo sapiens) (UniProt P21918); experiment: Antagonist activity at D5 receptor (unknown origin) stably expressed in CHOK1 cells assessed as inhibition of dopamine-induced beta-arrestin recruitment measured after 90 mins by luminescence assay; assay type: cell-based
# [22] = biological target: T2, D(4) dopamine receptor; experiment: Displacement of [3H](R)-(+)-7-OH-DPAT from human D4.4 receptor expressed in HEK293 cell membranes measured after 90 mins by scintillation counting method
# Procedure, shortened: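 HEK293 cells stably expressing human D4.4R; membranes used fresh in 50 mM Tris, 10 mM MgCl2, 1 mM EDTA, pH 7.4. 60 μg protein/well with 3 nM [3H]-(R)-(+)-7-OH-DPAT (final), half-log dilutions in 30% DMSO, in triplicate. 90 min at room temperature, then GF/B filtration. Nonspecific binding with 10 μM (+)-butaclamol.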
SMILES,Ki [1],Ki [2],EC50 [3],inhibition (INH) [4],EC50 [5],IC50 [6],EC50 [7],INH [8],IC50 [9],EC50 [10],IC50 [11],EC50 [12],IC50 ([13]; read-out: IC50),Ki [14],Emax [15],EC50 ([5]; read-out: EC50),Emax [16],Emax [17],EC50 ([10]; read-out: EC50),IC50 ([11]; read-out: IC50),further results
O=C(CN1CCN(c2ccc(Cl)cn2)CC1)Nc1cccnc1,> 50 µM,5 µM,Not Active,100%,Not Active,40 µM,Not Active,Not Active,Not Active,Not Active,Not Active,Not Active,23.4 µM,,,,,,,,
Cc1cccc(NC(=O)CCN2CCC(c3ccccn3)CC2)c1,3.04 µM,> 10 µM,,,,6.34 µM,,72.1%,,,,Not Active,3.8 µM,0.51 µM,83.1%,0.349 µM,48.9%,55.4%,0.97 µM,> 50 µM,Activity [18]: inactive; Activity [19]: inactive; inhibition [20]: inactive; inhibition [21]: inactive
O=C(CN1CCN(c2ccccn2)CC1)Nc1cncnc1,> 50 µM,39.3 µM,Not Active,98.1%,Not Active,> 100 µM,Not Active,Not Active,Not Active,Not Active,Not Active,Not Active,,,,,,,,,IC50 [13]: Not Active
Cc1cccc(NC(=O)CCN2CCN(c3ccccn3)CC2)c1,3.79 µM,0.297 µM,,,,1.63 µM,,77.7%,,,,Not Active,1.09 µM,0.781 µM,79.7%,0.612 µM,44.1%,41.4%,1.6 µM,> 50 µM,Ki [22]: 0.0322 µM; Activity [18]: inactive; Activity [19]: inactive; inhibition [20]: inactive; inhibition [21]: inactive
